# Where a name gives a salt, the structure may show the parent alone. Calls of active or inactive are those of the source. No cut-off for these calls is given here.
# How the values were obtained:
# [1] = Colloidal aggregation in fed state simulated intestinal fluid assessed as colloid radius at 50 uM by dynamic light scattering assay in presence of 1% DMSO; assay type: physicochemical; conditions: simulated gi fluid
# How it was run: (§1)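 Concentrated DMSO stocks diluted into filtered FeSSIF: blank FeSSIF plus 15 mM sodium taurocholate and 3.75 mM lecithin, dissolved at 37 °C. Final DMSO 1% unless otherwise noted. Particle size by dynamic light scattering at 826.6 nm, detector at 90°, 100% laser power. Values are averages of three or more independent measurements at room temperature.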
# [2] = biological target: T1, Cruzipain (Trypanosoma cruzi, UniProt P25779); experiment: Inhibition of Trypanosoma cruzi cruzaine preincubated for 5 mins before substrate addition by fluorescence assay in absence of Triton X-100
# [3] = Colloidal aggregation in fed state simulated intestinal fluid by dynamic light scattering-based beads autocorrelation assay in presence of 1% DMSO; assay type: physicochemical; conditions: simulated gi fluid
# How it was run: (§2)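 FeSSIF samples examined by DLS (826.6 nm laser, 90° detector, room temperature), comparing autocorrelation curves with blank FeSSIF. The micelle background was checked with 200 nm calibration beads diluted in FeSSIF. Drug samples were made by diluting DMSO stocks into filtered FeSSIF (15 mM taurocholate, 3.75 mM lecithin).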
# [4] = Colloidal aggregation in fed state simulated intestinal fluid assessed as colloid radius at 10 uM by dynamic light scattering assay in presence of 1% DMSO; conditions: simulated gi fluid
# [5] = biological target: T1, Cruzipain; experiment: Inhibition of Trypanosoma cruzi cruzaine preincubated for 5 mins before substrate addition by fluorescence assay in presence of 0.01% Triton X-100
# [6] = Colloidal aggregation in fed state simulated intestinal fluid assessed as colloid radius at 100 uM by dynamic light scattering assay in presence of 1% DMSO; assay type: physicochemical; conditions: simulated gi fluid; how it was run: as §1
# [7] = Colloidal aggregation in fed state simulated intestinal fluid by dynamic light scattering assay in presence of 0.5% DMSO; assay type: physicochemical; conditions: simulated gi fluid; how it was run: as §1
# [8] = Colloidal aggregation in fed state simulated intestinal fluid assessed as colloid radius at 250 uM by dynamic light scattering assay in presence of 1% DMSO; assay type: physicochemical; conditions: simulated gi fluid; how it was run: as §1
# [9] = Colloidal aggregation in fed state simulated intestinal fluid assessed as colloid radius at 500 uM by dynamic light scattering assay in presence of 1% DMSO; assay type: physicochemical; conditions: simulated gi fluid; how it was run: as §1
# [10] = Colloidal aggregation in phosphate buffer at 200 uM by transmission electron microscopy in presence of 0.2% DMSO; assay type: physicochemical
# How it was run: (§3)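 Drug DMSO stocks diluted into 50 mM phosphate buffer. Samples adsorbed ~30 s onto glow-discharged formvar/carbon-coated copper grids and negatively stained with 2% ammonium molybdate. Imaged by transmission electron microscopy at 80 kV, standard magnification 25 000.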
# [11] = Colloidal aggregation in fed state simulated intestinal fluid at 700 uM by transmission electron microscopy in presence of 3% DMSO; assay type: physicochemical; conditions: simulated gi fluid
# How it was run: (§4)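 Drug DMSO stocks diluted into FeSSIF. Samples adsorbed ~30 s onto glow-discharged formvar/carbon-coated copper grids and negatively stained with 2% ammonium molybdate. Viewed by transmission electron microscopy at 80 kV, standard magnification 25 000, calibrated with catalase crystals and ferritin.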
# [12] = Binding affinity to beta-lactamase AmpC at 700 uM after 30 mins by SDS-PAGE
# How it was run: (§5)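 Cosedimentation in FeSSIF, with and without 2 μg AmpC β-lactamase added per sample. Samples centrifuged at 16000g for 30 min at room temperature. Supernatant removed completely; pellets resuspended in DMSO plus 50 mM KPi pH 7.0 and run on SDS-PAGE. Protein detected by silver staining. Drug-only pellets included as background controls.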
# [13] = Aggregation-based binding affinity to beta-lactamase AmpC at 700 uM in fed state simulated intestinal fluid after 30 mins by silver staining in presence of 3% DMSO; how it was run: as §5
# [14] = Colloidal aggregation in fed state simulated intestinal fluid by dynamic light scattering assay in presence of 3% DMSO; assay type: physicochemical; conditions: simulated gi fluid; how it was run: as §1
# [15] = Colloidal aggregation in fed state simulated intestinal fluid assessed as colloid radius at 600 uM by dynamic light scattering assay in presence of 3% DMSO; assay type: physicochemical; conditions: simulated gi fluid; how it was run: as §1
# [16] = Colloidal aggregation in fed state simulated intestinal fluid assessed as colloid radius at 2.5 uM by dynamic light scattering assay in presence of 1% DMSO; assay type: physicochemical; conditions: simulated gi fluid; how it was run: as §1
# [17] = Colloidal aggregation in fed state simulated intestinal fluid at 100 uM by transmission electron microscopy in presence of 1% DMSO; assay type: physicochemical; conditions: simulated gi fluid; how it was run: as §4
# [18] = Colloidal aggregation in fed state simulated intestinal fluid assessed as colloid radius at 20 uM by dynamic light scattering assay in presence of 1% DMSO; assay type: physicochemical; conditions: simulated gi fluid; how it was run: as §1
# [19] = Aggregation-based binding affinity to beta-lactamase AmpC at 200 uM in fed state simulated intestinal fluid after 30 mins by silver staining in presence of 2% DMSO; how it was run: as §5
# [20] = Colloidal aggregation in phosphate buffer at 50 uM by transmission electron microscopy in presence of 0.5% DMSO; assay type: physicochemical; how it was run: as §3
# [21] = Colloidal aggregation in fed state simulated intestinal fluid assessed as percent of drug in fraction after centrifugation by UV-visible spectrophotometry in presence of 3% DMSO; conditions: simulated gi fluid
# [22] = Binding affinity to beta-lactamase AmpC at 200 uM after 30 mins by SDS-PAGE; how it was run: as §5
# [23] = Colloidal aggregation in fed state simulated intestinal fluid by dynamic light scattering assay in presence of 0.75% DMSO; assay type: physicochemical; conditions: simulated gi fluid; how it was run: as §1
# [24] = Colloidal aggregation in fed state simulated intestinal fluid at 200 uM by transmission electron microscopy in presence of 1% DMSO; assay type: physicochemical; conditions: simulated gi fluid; how it was run: as §4
# [25] = Colloidal aggregation in fed state simulated intestinal fluid assessed as colloid radius at 150 uM by dynamic light scattering assay in presence of 0.75% DMSO; assay type: physicochemical; conditions: simulated gi fluid; how it was run: as §1
# [26] = Colloidal aggregation in phosphate buffer at 100 uM by transmission electron microscopy in presence of 0.2% DMSO; assay type: physicochemical; how it was run: as §3
# [27] = Colloidal aggregation in fed state simulated intestinal fluid assessed as colloid radius at 450 uM by dynamic light scattering assay in presence of 1% DMSO; assay type: physicochemical; conditions: simulated gi fluid; how it was run: as §1
# [28] = Colloidal aggregation in fed state simulated intestinal fluid by dynamic light scattering assay in presence of 1.8% DMSO; assay type: physicochemical; conditions: simulated gi fluid; how it was run: as §1
# [29] = Colloidal aggregation in fed state simulated intestinal fluid at 450 uM by dynamic light scattering-based beads autocorrelation assay in presence of 1.8% DMSO; assay type: physicochemical; conditions: simulated gi fluid; how it was run: as §2
# [30] = Colloidal aggregation in fed state simulated intestinal fluid assessed as colloid radius at 20 uM by dynamic light scattering assay in presence of 0.2% DMSO; assay type: physicochemical; conditions: simulated gi fluid; how it was run: as §1
# [31] = Colloidal aggregation in fed state simulated intestinal fluid assessed as colloid radius at 5 uM by dynamic light scattering assay in presence of 1% DMSO; assay type: physicochemical; conditions: simulated gi fluid; how it was run: as §1
# [32] = Colloidal aggregation in fed state simulated intestinal fluid by dynamic light scattering assay in presence of 0.2% DMSO; assay type: physicochemical; conditions: simulated gi fluid; how it was run: as §1
# [33] = Colloidal aggregation in fed state simulated intestinal fluid at 600 uM by dynamic light scattering-based beads autocorrelation assay in presence of 6% DMSO; assay type: physicochemical; conditions: simulated gi fluid; how it was run: as §2
# [34] = Colloidal aggregation in fed state simulated intestinal fluid assessed as colloid radius at 600 uM by dynamic light scattering assay in presence of 6% DMSO; conditions: simulated gi fluid
# [35] = Colloidal aggregation in fed state simulated intestinal fluid by dynamic light scattering assay in presence of 6% DMSO; assay type: physicochemical; conditions: simulated gi fluid; how it was run: as §1
# [36] = Colloidal aggregation in fed state simulated intestinal fluid assessed as colloid radius at 200 uM by dynamic light scattering assay in presence of 1% DMSO; assay type: physicochemical; conditions: simulated gi fluid; how it was run: as §1
# T1 sequence (P25779 whole entry): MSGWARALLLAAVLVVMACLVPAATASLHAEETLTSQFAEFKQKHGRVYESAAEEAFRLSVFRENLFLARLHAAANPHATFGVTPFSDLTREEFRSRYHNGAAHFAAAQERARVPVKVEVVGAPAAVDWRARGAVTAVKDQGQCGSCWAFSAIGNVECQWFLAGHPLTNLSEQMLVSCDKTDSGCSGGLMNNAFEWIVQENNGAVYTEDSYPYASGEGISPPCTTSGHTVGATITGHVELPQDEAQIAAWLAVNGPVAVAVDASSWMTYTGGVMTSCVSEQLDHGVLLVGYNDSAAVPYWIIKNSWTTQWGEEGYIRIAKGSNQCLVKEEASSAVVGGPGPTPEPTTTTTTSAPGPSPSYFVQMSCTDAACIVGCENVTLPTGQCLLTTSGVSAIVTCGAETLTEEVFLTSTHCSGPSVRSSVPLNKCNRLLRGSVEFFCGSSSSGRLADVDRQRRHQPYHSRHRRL
smiles,measurement,setting,value
Cc1c(C)c2c(c(C)c1OC(=O)c1cccnc1)CC[C@@](C)(CCC[C@H](C)CCC[C@H](C)CCCC(C)C)O2 (racemic),Activity,[1],55.7 nm
same,IC50,[2],98 µM
same,Activity,[3],Active
same,Activity,[4],104.1 nm
same,IC50,[5],> 400 µM
Cc1ccc(NC(=O)c2ccc(CN3CCN(C)CC3)cc2)cc1Nc1nccc(-c2cccnc2)n1 [IMATINIB],IC50,[2],207 µM
same,IC50,[5],297 µM
same,Activity,[6],118.4 nm
CSc1nc2cc(Cl)c(Oc3cccc(Cl)c3Cl)cc2[nH]1 [TRICLABENDAZOLE],IC50,[2],15 µM
same,Activity,[4],93 nm
same,IC50,[5],> 200 µM
COc1cc2ncnc(Nc3ccc(F)c(Cl)c3)c2cc1OCCCN1CCOCC1 [GEFITINIB],IC50,[2],88 µM
same,Activity,[7],250 µM
same,Activity,[8],160.1 nm
same,IC50,[5],148 µM
CN(C)CCCN1c2ccccc2Sc2ccc(Cl)cc21.Cl [CHLORPROMAZINE HYDROCHLORIDE],Activity,[9],29.2 nm
CC(C)Nc1cccnc1N1CCN(C(=O)c2cc3cc(NS(C)(=O)=O)ccc3[nH]2)CC1.CS(=O)(=O)O [DELAVIRDINE MESYLATE],Activity,[10],Active
same,Activity,[11],Active
same,IC50,[2],122 µM
same,Activity,[7],100 µM
same,Activity,[12],inactive
same,Activity,[13],Active
same,Activity,[3],Active
same,IC50,[5],> 200 µM
same,Activity,[14],600 µM
same,Activity,[15],62.8 nm
same,Activity,[6],195.1 nm
C(=C\c1ccccc1)/CN1CCN(C(c2ccccc2)c2ccccc2)CC1 [CINNARIZINE],IC50,[2],124 µM
same,IC50,[5],> 300 µM
CCC(C)n1ncn(-c2ccc(N3CCN(c4ccc(OCC5COC(Cn6cncn6)(c6ccc(Cl)cc6Cl)O5)cc4)CC3)cc2)c1=O (configuration not stated) [ITRACONAZOLE],Activity,[16],138.1 nm
same,IC50,[2],3 µM
same,Activity,[17],Active
same,Activity,[3],Active
same,Activity,[18],64.5 nm
same,IC50,[5],> 200 µM
same,Activity,[19],Active
same,Activity,[20],Active
same,Percent of drug in fraction,[21],6.9%
same,Activity,[22],inactive
O=C(c1ccc(OCCN2CCCCC2)cc1)c1c(-c2ccc(O)cc2)sc2cc(O)ccc12 [RALOXIFENE],IC50,[2],33 µM
same,Activity,[18],192.2 nm
same,IC50,[5],128 µM
COC(=O)C1=C(C)NC(C)=C(C(=O)OCCN2CCN(C(c3ccccc3)c3ccccc3)CC2)C1c1cccc([N+](=O)[O-])c1 (configuration not stated) [MANIDIPINE 6300],Activity,[16],125.6 nm
same,IC50,[2],6 µM
same,IC50,[5],> 100 µM
CN(C)c1ccc2nc3ccc(N(C)C)cc3[s+]c2c1.[Cl-] [METHYLENE BLUE ANHYDROUS],Activity,[23],150 µM
same,Activity,[24],Active
same,Activity,[3],Active
same,Activity,[18],95.9 nm
same,Activity,[25],52.6 nm
same,Activity,[26],Active
Cc1c(O)cccc1C(=O)N[C@@H](CSc1ccccc1)[C@H](O)CN1C[C@H]2CCCC[C@H]2C[C@H]1C(=O)NC(C)(C)C,IC50,[2],144 µM
same,Activity,[18],690.7 nm
same,IC50,[5],> 300 µM
CC(C)OC(=O)C(C)(C)Oc1ccc(C(=O)c2ccc(Cl)cc2)cc1 [FENOFIBRATE],Activity,[27],113.8 nm
same,IC50,[2],61 µM
same,Activity,[28],450 µM
same,Activity,[4],129 nm
same,IC50,[5],> 500 µM
same,Activity,[29],Active
CCCCc1oc2ccccc2c1C(=O)c1cc(I)c(OCCN(CC)CC)c(I)c1 [AMIODARONE HYDROCHLORIDE],IC50,[2],4 µM
same,IC50,[5],206 µM
CC(C)=CCC/C(C)=C/CC/C(C)=C/CC/C(C)=C/CC1=C(C)C(=O)c2ccccc2C1=O [MENATETRENONE],Activity,[30],36.8 nm
same,IC50,[2],18 µM
same,Activity,[31],72.5 nm
same,Activity,[3],Active
same,Activity,[32],20 µM
same,IC50,[5],> 200 µM
COC(=O)[C@H](c1ccccc1Cl)N1CCc2sccc2C1 [CLOPIDOGREL BISULFATE],IC50,[2],123 µM
same,IC50,[5],> 300 µM
O=C(Nc1cccc2c(=O)cc(-c3nnn[nH]3)oc12)c1ccc(OCCCCc2ccccc2)cc1,Activity,[1],1167.7 nm
same,IC50,[2],7 µM
same,IC50,[5],68 µM
CC(C)/N=c1\cc2n(-c3ccc(Cl)cc3)c3ccccc3nc-2cc1Nc1ccc(Cl)cc1 [CLOFAZIMINE],IC50,[2],6 µM
same,Activity,[33],Active
same,Activity,[34],103.7 nm
same,Activity,[4],356.1 nm
same,IC50,[5],40 µM
same,Activity,[35],600 µM
Cc1cc(C#N)cc(C)c1Oc1nc(Nc2ccc(C#N)cc2)nc(N)c1Br [ETRAVIRINE],IC50,[2],4 µM
same,Activity,[3],Active
same,Activity,[4],323.2 nm
same,IC50,[5],> 200 µM
same,Activity,[36],373.3 nm
Cc1cccc(CN2CCN(C(c3ccccc3)c3ccc(Cl)cc3)CC2)c1.Cl (configuration not stated) [MECLIZINE DIHCL],IC50,[2],129 µM
same,Activity,[31],133.3 nm
same,IC50,[5],> 250 µM

# Source: ChEMBL document CHEMBL1155470, “Colloid formation by drugs in simulated intestinal fluid” (J Med Chem, 2010)
